ChEMBL document CHEMBL1153109, “New potent 5-nitroindazole derivatives as inhibitors of Trypanosoma cruzi growth: synthesis, biological evaluation, and mechanism of action studies” (Bioorg Med Chem, 2009)

Test system: Trypanosoma cruzi
Assay: Inhibition of parasitic respiration in Trypanosoma cruzi tulahuen epimastigotes assessed as oxygen uptake at 2 mM relative to control
Format: functional
Conditions: not given

| SMILES | Oxygen uptake at 2000 µM [%] |
| --- | --- |
| O=[N+]([O-])c1ccc2c(c1)c(OCc1ccccc1)nn2CCCCCCBr | 100 |
| O=[N+]([O-])c1ccc2c(c1)c(OCc1ccccc1)nn2CCCCCBr | 38 |

Test system: Radical scavenging activity
Assay: Antioxidant activity assessed as DPPH radical scavenging activity
Format: functional
Set-up: concentration or dose not given beside the values
Conditions: not given
Method in brief: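 Scavenging of DPPH radical measured by ESR. Reaction mixtures contain 1.0 mM dpph and 1.0 mM 5-NI, both prepared in acetonitrile. The control contains no 5-NI. Signal recorded 1 min after the start of the reaction at microwave frequency 9.72 GHz and power 20 mW.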

| SMILES | Activity [%] |
| --- | --- |
| COc1nn(CCN(C)C)c2ccc([N+](=O)[O-])cc12 | < 30 |
| O=[N+]([O-])c1ccc2c(c1)c(OCc1ccccc1)nn2CCCCCCN1CCCCC1 | < 30 |
| COc1nn(CCN2CCCCC2)c2ccc([N+](=O)[O-])cc12 | < 30 |
| O=[N+]([O-])c1ccc2c(c1)c(OCc1ccccc1)nn2CCCCCN1CCCCCC1 | > 40 |
| COc1nn(CCCN(C)C)c2ccc([N+](=O)[O-])cc12 | < 30 |
| CCN(CC)CCn1nc(OC)c2cc([N+](=O)[O-])ccc21 | < 30 |
| COc1nn(CCN(C(C)C)C(C)C)c2ccc([N+](=O)[O-])cc12 | < 30 |
| COc1nn(CCN2CCOCC2)c2ccc([N+](=O)[O-])cc12 | < 30 |
| O=[N+]([O-])c1ccc2c(c1)c(OCc1ccccc1)nn2CCCCCN1CCCC1 | < 30 |
| CC(C)N(CCn1nc(OCc2ccccc2)c2cc([N+](=O)[O-])ccc21)C(C)C | < 30 |
| CCN(CC)CCn1nc(OCc2ccccc2)c2cc([N+](=O)[O-])ccc21 | < 30 |
| COc1nn(CCCBr)c2ccc([N+](=O)[O-])cc12 | < 30 |
| O=[N+]([O-])c1ccc2c(c1)c(OCc1ccccc1)nn2CCN1CCCCC1 | < 30 |
| CN(C)CCCCCCn1nc(OCc2ccccc2)c2cc([N+](=O)[O-])ccc21 | > 40 |
| O=[N+]([O-])c1ccc2c(c1)c(OCc1ccccc1)nn2CCCCCCBr | < 30 |
| O=[N+]([O-])c1ccc2c(c1)c(OCc1ccccc1)nn2CCCCCN1CCc2ccccc2C1 | < 30 |
| CN(C)CCn1nc(OCc2ccccc2)c2cc([N+](=O)[O-])ccc21 | < 30 |
| O=[N+]([O-])c1ccc2c(c1)c(OCc1ccccc1)nn2CCCCCBr | < 30 |
| O=[N+]([O-])c1ccc2c(c1)c(OCc1ccccc1)nn2CCN1CCOCC1 | < 30 |
| COc1nn(CCCN2CCCCC2)c2ccc([N+](=O)[O-])cc12 | < 30 |

Test system: Trypanosoma cruzi
Assay: Inhibition of parasitic respiration in Trypanosoma cruzi tulahuen epimastigotes assessed as oxygen uptake at 0.208 mM relative to control
Format: functional
Conditions: not given

| SMILES | Oxygen uptake at 208 µM [%] |
| --- | --- |
| CN(C)CCCCCCn1nc(OCc2ccccc2)c2cc([N+](=O)[O-])ccc21 | 59 |
| CN(C)CCn1nc(OCc2ccccc2)c2cc([N+](=O)[O-])ccc21 | 64 |

Test system: Trypanosoma cruzi
Assay: Inhibition of parasitic respiration in Trypanosoma cruzi tulahuen epimastigotes assessed as oxygen uptake at 0.104 mM relative to control
Format: functional
Conditions: not given

| SMILES | Oxygen uptake at 104 µM [%] |
| --- | --- |
| CN(C)CCCCCCn1nc(OCc2ccccc2)c2cc([N+](=O)[O-])ccc21 | 100 |

Test system: Trypanosoma cruzi
Assay: Antitrypanosomal activity against Trypanosoma cruzi CL Brener epimastigotes after 5 days
Format: functional, organism-based
Conditions: 120 h
Method in brief: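 CL Brener epimastigotes grown at 28 °C in BHI–Tryptose with 5% FBS. Stationary-phase (10-day) cells inoculated at 1 × 10⁶ cells/mL into medium with drug from a DMSO stock (final DMSO ≤0.4%); control contains 0.4% DMSO. Growth followed by A600. Inhibition at day 5 is computed from the day 0 and day 5 absorbances relative to control. IC50 is the concentration reducing the absorbance ratio to 50%.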

| SMILES | IC50 [µM] |
| --- | --- |
| COc1nn(CCN(C)C)c2ccc([N+](=O)[O-])cc12 | > 25 |
| O=[N+]([O-])c1ccc2c(c1)c(OCc1ccccc1)nn2CCCCCCN1CCCCC1 | 7.4 |
| COc1nn(CCN2CCCCC2)c2ccc([N+](=O)[O-])cc12 | > 25 |
| O=[N+]([O-])c1ccc2c(c1)c(OCc1ccccc1)nn2CCCCCN1CCCCCC1 | 10.5 |
| COc1nn(CCCN(C)C)c2ccc([N+](=O)[O-])cc12 | > 25 |
| CCN(CC)CCn1nc(OC)c2cc([N+](=O)[O-])ccc21 | > 25 |
| COc1nn(CCN(C(C)C)C(C)C)c2ccc([N+](=O)[O-])cc12 | > 25 |
| COc1nn(CCN2CCOCC2)c2ccc([N+](=O)[O-])cc12 | > 25 |
| O=[N+]([O-])c1ccc2c(c1)c(OCc1ccccc1)nn2CCCCCN1CCCC1 | 7.5 |
| CC(C)N(CCn1nc(OCc2ccccc2)c2cc([N+](=O)[O-])ccc21)C(C)C | 9.2 |
| CCN(CC)CCn1nc(OCc2ccccc2)c2cc([N+](=O)[O-])ccc21 | 11.3 |
| COc1nn(CCCBr)c2ccc([N+](=O)[O-])cc12 | 67.8 |
| O=[N+]([O-])c1ccc2c(c1)c(OCc1ccccc1)nn2CCN1CCCCC1 | 8.4 |
| CN(C)CCCCCCn1nc(OCc2ccccc2)c2cc([N+](=O)[O-])ccc21 | 9.4 |
| O=[N+]([O-])c1ccc2c(c1)c(OCc1ccccc1)nn2CCCCCCBr | 19.3 |
| O=[N+]([O-])c1ccc2c(c1)c(OCc1ccccc1)nn2CCCCCN1CCc2ccccc2C1 | 12.9 |
| CN(C)CCn1nc(OCc2ccccc2)c2cc([N+](=O)[O-])ccc21 | 25 |
| O=[N+]([O-])c1ccc2c(c1)c(OCc1ccccc1)nn2CCCCCBr | 20.7 |
| O=[N+]([O-])c1ccc2c(c1)c(OCc1ccccc1)nn2CCN1CCOCC1 | > 25 |
| COc1nn(CCCN2CCCCC2)c2ccc([N+](=O)[O-])cc12 | > 25 |

Test system: Trypanosoma cruzi
Assay: Inhibition of parasitic respiration in Trypanosoma cruzi tulahuen epimastigotes assessed as oxygen uptake at 0.42 mM relative to control
Format: functional
Conditions: not given

| SMILES | Oxygen uptake at 420 µM [%] |
| --- | --- |
| CN(C)CCCCCCn1nc(OCc2ccccc2)c2cc([N+](=O)[O-])ccc21 | 52 |
| O=[N+]([O-])c1ccc2c(c1)c(OCc1ccccc1)nn2CCCCCCBr | 100 |
| CN(C)CCn1nc(OCc2ccccc2)c2cc([N+](=O)[O-])ccc21 | 51 |
| O=[N+]([O-])c1ccc2c(c1)c(OCc1ccccc1)nn2CCCCCBr | 100 |

Test system: Caco-2
Assay: Cytotoxicity against human Caco-2 cells at 25 uM by MTT assay
Format: cell-based
Conditions: caco-2, 25 µM
Method in brief: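 Caco-2 cells kept in DMEM-F12 with 10% FBS, penicillin and streptomycin at 37 °C, 5% CO₂. Cells plated at 5 × 10⁴ cells/mL, then exposed to compound in PBS for 2 h. After washing, cells incubated with 0.5 mg/mL MTT for 120 min at 37 °C. Formazan dissolved in DMSO for 10 min at 37 °C and read at 540 nm.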

| SMILES | Cytotoxicity [%] |
| --- | --- |
| COc1nn(CCN(C)C)c2ccc([N+](=O)[O-])cc12 | 15 |
| O=[N+]([O-])c1ccc2c(c1)c(OCc1ccccc1)nn2CCCCCCN1CCCCC1 | 33 |
| COc1nn(CCN2CCCCC2)c2ccc([N+](=O)[O-])cc12 | 10 |
| O=[N+]([O-])c1ccc2c(c1)c(OCc1ccccc1)nn2CCCCCN1CCCCCC1 | 25 |
| COc1nn(CCCN(C)C)c2ccc([N+](=O)[O-])cc12 | 29 |
| CCN(CC)CCn1nc(OC)c2cc([N+](=O)[O-])ccc21 | 0 |
| COc1nn(CCN(C(C)C)C(C)C)c2ccc([N+](=O)[O-])cc12 | 15 |
| COc1nn(CCN2CCOCC2)c2ccc([N+](=O)[O-])cc12 | 0 |
| O=[N+]([O-])c1ccc2c(c1)c(OCc1ccccc1)nn2CCCCCN1CCCC1 | 25 |
| CC(C)N(CCn1nc(OCc2ccccc2)c2cc([N+](=O)[O-])ccc21)C(C)C | 0 |
| CCN(CC)CCn1nc(OCc2ccccc2)c2cc([N+](=O)[O-])ccc21 | 30 |
| O=[N+]([O-])c1ccc2c(c1)c(OCc1ccccc1)nn2CCN1CCCCC1 | 27 |
| CN(C)CCCCCCn1nc(OCc2ccccc2)c2cc([N+](=O)[O-])ccc21 | 40 |
| O=[N+]([O-])c1ccc2c(c1)c(OCc1ccccc1)nn2CCCCCN1CCc2ccccc2C1 | 15 |
| CN(C)CCn1nc(OCc2ccccc2)c2cc([N+](=O)[O-])ccc21 | 12 |
| O=[N+]([O-])c1ccc2c(c1)c(OCc1ccccc1)nn2CCN1CCOCC1 | 0 |
| COc1nn(CCCN2CCCCC2)c2ccc([N+](=O)[O-])cc12 | 0 |

Test system: Trypanosoma cruzi
Assay: Inhibition of parasitic respiration in Trypanosoma cruzi tulahuen epimastigotes assessed as oxygen uptake at 0.83 mM relative to control
Format: functional
Conditions: not given

| SMILES | Oxygen uptake at 830 µM [%] |
| --- | --- |
| O=[N+]([O-])c1ccc2c(c1)c(OCc1ccccc1)nn2CCCCCCBr | 100 |
| O=[N+]([O-])c1ccc2c(c1)c(OCc1ccccc1)nn2CCCCCBr | 100 |
